# Results from ChEMBL document CHEMBL1143202.
# Activity calls are given as the source filed them. The calls are words filed in the database; no cut-off is given here.
# Assays:
# Rattus norvegicus [1] = species on record: Rattus norvegicus; experiment: Inhibition of cytochrome c oxidase in Wistar Albino rat liver mitochondria at 25 uM relative to control; design: scale not given: the % may be the effect or the level left
# Rattus norvegicus [2] = species on record: Rattus norvegicus; experiment: Effect on ADP/O ratio in Wistar Albino rat liver mitochondria at 50 uM in presence of sodium glutamate relative to control; type: functional
# Summary of the method: (§1)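 Isolated rat liver mitochondria respiring on glutamate or succinate as substrate; oxygen consumption recorded. State 3 is the rate after ADP addition and state 4 the rate after ADP is exhausted. The respiratory control coefficient (RCC) and ADP/O ratio were determined in the same runs. Flavone tested across 25–200 μM.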
# Rattus norvegicus [3] = species on record: Rattus norvegicus; experiment: Effect on oxygen consumption rate in Wistar Albino rat liver mitochondria assessed as inhibition in state 3 respiration at 25 uM in presence of sodium glutamate relative to control; type: functional; design: scale not given: the % may be the effect or the level left; summary of the method: as §1
# Rattus norvegicus [4] = species on record: Rattus norvegicus; experiment: Inhibition of succinate-cytochrome c reductase in Wistar Albino rat liver mitochondria at 50 uM relative to control; design: scale not given: the % may be the effect or the level left
# Rattus norvegicus [5] = species on record: Rattus norvegicus; experiment: Inhibition of ATPase in Wistar Albino rat livers disrupted mitochondria at 200 uM relative to control; design: scale not given: the % may be the effect or the level left
# Rattus norvegicus [6] = species on record: Rattus norvegicus; experiment: Inhibition of ATPase in Wistar Albino rat livers intact mitochondria at 25 uM relative to control; design: scale not given: the % may be the effect or the level left
# Rattus norvegicus [7] = species on record: Rattus norvegicus; experiment: Effect on ADP/O ratio in Wistar Albino rat liver mitochondria at 25 uM in presence of succinate relative to control; type: functional; summary of the method: as §1
# Rattus norvegicus [8] = species on record: Rattus norvegicus; experiment: Inhibition of cytochrome c oxidase in Wistar Albino rat liver mitochondria at 75 uM relative to control; design: scale not given: the % may be the effect or the level left
# Rattus norvegicus [9] = species on record: Rattus norvegicus; experiment: Effect on oxygen consumption rate in Wistar Albino rat liver mitochondria assessed as inhibition in state 3 respiration at 200 uM in presence of succinate relative to control; type: functional; design: scale not given: the % may be the effect or the level left; summary of the method: as §1
# Rattus norvegicus [10] = species on record: Rattus norvegicus; experiment: Inhibition of ATPase in Wistar Albino rat livers intact mitochondria at 100 uM in presence of FCCP relative to control; design: scale not given: the % may be the effect or the level left
# Rattus norvegicus [11] = species on record: Rattus norvegicus; experiment: Effect on oxygen consumption rate in Wistar Albino rat liver mitochondria assessed as inhibition in state 4 respiration at 75 uM in presence of sodium glutamate relative to control; type: functional; design: scale not given: the % may be the effect or the level left; summary of the method: as §1
# Rattus norvegicus [12] = species on record: Rattus norvegicus; experiment: Inhibition of succinate dehydrogenase in Wistar Albino rat liver mitochondria at 75 uM relative to control; design: scale not given: the % may be the effect or the level left
# Rattus norvegicus [13] = species on record: Rattus norvegicus; experiment: Inhibition of NADH-cytochrome c reductase in Wistar Albino rat liver mitochondria at 100 uM relative to control; design: scale not given: the % may be the effect or the level left
# Rattus norvegicus [14] = species on record: Rattus norvegicus; experiment: Effect on respiratory control coefficient in Wistar Albino rat liver mitochondria at 100 uM in presence of sodium glutamate relative to control; type: functional; summary of the method: as §1
# Rattus norvegicus [15] = species on record: Rattus norvegicus; experiment: Effect on oxygen consumption rate in Wistar Albino rat liver mitochondria assessed as inhibition in state 3 respiration at 100 uM in presence of sodium glutamate relative to control; type: functional; design: scale not given: the % may be the effect or the level left; summary of the method: as §1
# Rattus norvegicus [16] = species on record: Rattus norvegicus; experiment: Effect on oxygen consumption rate in Wistar Albino rat liver mitochondria assessed as inhibition in state 4 respiration at 25 uM in presence of sodium glutamate relative to control; type: functional; design: scale not given: the % may be the effect or the level left; summary of the method: as §1
# Rattus norvegicus [17] = species on record: Rattus norvegicus; experiment: Effect on ADP/O ratio in Wistar Albino rat liver mitochondria at 100 uM in presence of succinate relative to control; type: functional; summary of the method: as §1
# Rattus norvegicus [18] = species on record: Rattus norvegicus; experiment: Effect on oxygen consumption rate in Wistar Albino rat liver mitochondria assessed as inhibition in state 3 respiration at 75 uM in presence of sodium glutamate relative to control; type: functional; design: scale not given: the % may be the effect or the level left; summary of the method: as §1
# Rattus norvegicus [19] = species on record: Rattus norvegicus; experiment: Effect on oxygen consumption rate in Wistar Albino rat liver mitochondria assessed as inhibition in state 3 respiration at 50 uM in presence of sodium glutamate relative to control; type: functional; design: scale not given: the % may be the effect or the level left; summary of the method: as §1
# Liver [20] = experiment: Reduction of cytochrome c in rat liver mitochondria in presence of NADH at 200 uM; type: functional
# Rattus norvegicus [21] = species on record: Rattus norvegicus; experiment: Inhibition of ATPase in Wistar Albino rat livers intact mitochondria at 25 uM in presence of FCCP relative to control; design: scale not given: the % may be the effect or the level left
# Liver [22] = experiment: Reduction of cytochrome c in rat liver mitochondria in presence of SOD at 200 uM; type: functional; design: scale not given: the % may be the effect or the level left
# Rattus norvegicus [23] = species on record: Rattus norvegicus; experiment: Inhibition of NADH dehydrogenase in Wistar Albino rat liver mitochondria at 75 uM relative to control; design: scale not given: the % may be the effect or the level left
# Rattus norvegicus [24] = species on record: Rattus norvegicus; experiment: Inhibition of ATPase in Wistar Albino rat livers disrupted mitochondria at 75 uM relative to control; design: scale not given: the % may be the effect or the level left
# Rattus norvegicus [25] = species on record: Rattus norvegicus; experiment: Inhibition of NADH dehydrogenase in Wistar Albino rat liver mitochondria at 25 uM relative to control; design: scale not given: the % may be the effect or the level left
# Rattus norvegicus [26] = species on record: Rattus norvegicus; experiment: Effect on ADP/O ratio in Wistar Albino rat liver mitochondria at 100 uM in presence of sodium glutamate relative to control; summary of the method: as §1
# Rattus norvegicus [27] = species on record: Rattus norvegicus; experiment: Effect on oxygen consumption rate in Wistar Albino rat liver mitochondria assessed as inhibition in state 3 respiration at 200 uM in presence of sodium glutamate relative to control; type: functional; design: scale not given: the % may be the effect or the level left; summary of the method: as §1
# Rattus norvegicus [28] = species on record: Rattus norvegicus; experiment: Effect on ADP/O ratio in Wistar Albino rat liver mitochondria at 50 uM in presence of succinate relative to control; type: functional; summary of the method: as §1
# Rattus norvegicus [29] = species on record: Rattus norvegicus; experiment: Inhibition of succinate-cytochrome c reductase in Wistar Albino rat liver mitochondria at 100 uM relative to control; design: scale not given: the % may be the effect or the level left
# Rattus norvegicus [30] = species on record: Rattus norvegicus; experiment: Inhibition of NADH-cytochrome c reductase in Wistar Albino rat liver mitochondria at 75 uM relative to control; design: scale not given: the % may be the effect or the level left
# Rattus norvegicus [31] = species on record: Rattus norvegicus; experiment: Inhibition of ATPase in Wistar Albino rat livers intact mitochondria at 75 uM in presence of FCCP relative to control; design: scale not given: the % may be the effect or the level left
# Rattus norvegicus [32] = species on record: Rattus norvegicus; experiment: Effect on oxygen consumption rate in Wistar Albino rat liver mitochondria assessed as inhibition in state 4 respiration at 75 uM in presence of succinate relative to control; type: functional; design: scale not given: the % may be the effect or the level left; summary of the method: as §1
# Rattus norvegicus [33] = species on record: Rattus norvegicus; experiment: Inhibition of ATPase in Wistar Albino rat livers intact mitochondria at 50 uM in presence of FCCP relative to control; design: scale not given: the % may be the effect or the level left
# Rattus norvegicus [34] = species on record: Rattus norvegicus; experiment: Inhibition of succinate dehydrogenase in Wistar Albino rat liver mitochondria at 50 uM relative to control; design: scale not given: the % may be the effect or the level left
# Rattus norvegicus [35] = species on record: Rattus norvegicus; experiment: Inhibition of ATPase in Wistar Albino rat livers disrupted mitochondria at 50 uM relative to control; design: scale not given: the % may be the effect or the level left
# Rattus norvegicus [36] = species on record: Rattus norvegicus; experiment: Effect on respiratory control coefficient in Wistar Albino rat liver mitochondria at 50 uM in presence of succinate relative to control; type: functional; summary of the method: as §1
# Rattus norvegicus [37] = species on record: Rattus norvegicus; experiment: Inhibition of NADH dehydrogenase in Wistar Albino rat liver mitochondria at 100 uM relative to control; design: scale not given: the % may be the effect or the level left
# Rattus norvegicus [38] = species on record: Rattus norvegicus; experiment: Effect on oxygen consumption rate in Wistar Albino rat liver mitochondria assessed as inhibition in state 4 respiration at 100 uM in presence of sodium glutamate relative to control; type: functional; design: scale not given: the % may be the effect or the level left; summary of the method: as §1
# Rattus norvegicus [39] = species on record: Rattus norvegicus; experiment: Inhibition of ATPase in Wistar Albino rat livers intact mitochondria at 75 uM relative to control; design: scale not given: the % may be the effect or the level left
# Liver [40] = experiment: Reduction of cytochrome c in rat liver mitochondria in presence of SOD and catalase at 200 uM; type: functional
# Rattus norvegicus [41] = species on record: Rattus norvegicus; experiment: Inhibition of ATPase in Wistar Albino rat livers disrupted mitochondria at 100 uM relative to control; design: scale not given: the % may be the effect or the level left
# Rattus norvegicus [42] = species on record: Rattus norvegicus; experiment: Effect on oxygen consumption rate in Wistar Albino rat liver mitochondria assessed as inhibition in state 3 respiration at 50 uM in presence of succinate relative to control; type: functional; design: scale not given: the % may be the effect or the level left; summary of the method: as §1
smiles,measurement,setting,value
COc1c(O)cc2oc(-c3ccc(O)c(O)c3)cc(=O)c2c1O,Activity,Rattus norvegicus [1],98%
same,Activity,Rattus norvegicus [2],85%
same,Activity,Rattus norvegicus [3],84.9%
same,Activity,Rattus norvegicus [4],23%
same,Activity,Rattus norvegicus [5],90%
same,Activity,Rattus norvegicus [6],99%
same,Activity,Rattus norvegicus [7],85.8%
same,Activity,Rattus norvegicus [8],102%
same,Activity,Rattus norvegicus [9],34.7%
same,Activity,Rattus norvegicus [10],100%
same,Activity,Rattus norvegicus [11],109%
same,Activity,Rattus norvegicus [12],78%
same,Activity,Rattus norvegicus [13],40%
same,Activity,Rattus norvegicus [14],24.9%
same,Activity,Rattus norvegicus [15],31.8%
same,Activity,Rattus norvegicus [16],109%
same,Activity,Rattus norvegicus [17],74.7%
same,Activity,Rattus norvegicus [18],54.9%
same,Activity,Rattus norvegicus [19],66%
same,Activity,Liver [20],Active
same,Activity,Rattus norvegicus [21],93%
same,Activity,Liver [22],46%
same,Activity,Rattus norvegicus [23],51%
same,Activity,Rattus norvegicus [24],105%
same,Activity,Rattus norvegicus [25],42%
same,Activity,Rattus norvegicus [26],88.6%
same,Activity,Rattus norvegicus [27],19.8%
same,Activity,Rattus norvegicus [28],85.4%
same,Activity,Rattus norvegicus [29],29%
same,Activity,Rattus norvegicus [30],46%
same,Activity,Rattus norvegicus [31],97%
same,Activity,Rattus norvegicus [32],121%
same,Activity,Rattus norvegicus [33],90%
same,Activity,Rattus norvegicus [34],69%
same,Activity,Rattus norvegicus [35],102%
same,Activity,Rattus norvegicus [36],55.1%
same,Activity,Rattus norvegicus [37],50%
same,Activity,Rattus norvegicus [38],99.4%
same,Activity,Rattus norvegicus [39],98%
same,Activity,Liver [40],inactive
same,Activity,Rattus norvegicus [41],94%
same,Activity,Rattus norvegicus [42],55.2%
